The values below come from ChEMBL document CHEMBL1125920, “Synthesis and biological activity of 5-alkyl-1,7,8-trisubstituted-6-fluoroquinoline-3-carboxylic acids” (1991).

In experiment [1] the test system is Mus musculus. The experiment in a line: In vivo oral protective dose was determined in female charles river CD-1 mice infected with Streptococcus pneumoniae. In kind it is functional. Particulars: read-out: PD50. A digest of the protocol:
(§1)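 Acute lethal systemic infection model in mice; drug given orally by gavage; potency read out as median protective dose (PD50), in mg/kg.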

The next experiment deals with Streptococcus pneumoniae. Nature of the experiment: Antibacterial activity was determined against gram positive organism, Streptococcus pneumoniae (SV-1). In kind it is functional. The essentials:
(§2)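 MIC by standard microtitration against a panel of 10 representative Gram-negative and Gram-positive organisms; values reported in µg/mL.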

The next experiment has as its system Streptococcus pyogenes. Nature of the experiment: Antibacterial activity was determined against gram positive organism, Streptococcus pyogenes (C203). In kind it is functional. The essentials: as §2
Another experiment concerns Pseudomonas aeruginosa. The experiment in a line: Antibacterial activity was determined against gram negative organism, Pseudomonas aeruginosa (UI-18). In kind it is functional. The essentials:
as §2

The test system of experiment [2] is Mus musculus. Nature of the experiment: In vivo subcutaneous protective dose was determined in female charles river CD-1 mice infected with Escherichia coli (vogel). In kind it is functional. The note with it: sc, read-out: PD50. The essentials:
(§3)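 Acute lethal systemic infection model in mice; drug given by subcutaneous injection; potency read out as median protective dose (PD50), in mg/kg.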

In experiment [3] the test system is Mus musculus. Nature of the experiment: In vivo oral protective dose was determined in female charles river CD-1 mice infected with Escherichia coli (vogel). The format is functional. The note with it: for ED50: Mus musculus, po, read-out: PD50. The essentials:
as §1

Experiment [4] has as its system Staphylococcus aureus. Nature of the experiment: Antibacterial activity was determined against gram positive organism, Staphylococcus aureus (H228). The format is functional. The essentials:
as §2

For the next experiment, the system named is Enterococcus faecalis. The experiment in a line: Antibacterial activity was determined against gram positive organism, Streptococcus faecalis (MGH-2). In kind it is functional. The essentials: as §2
Experiment [5] is described as follows: MIC ratio measured as the mean MICs of gram-positive bacteria. The format is functional. The essentials:
(§4)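 Geometric mean of the MICs (µg/mL) over the Gram-negative or the Gram-positive strains of the 10-organism microtitration panel, calculated separately for each class.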

Experiment [6] concerns Staphylococcus aureus. Nature of the experiment: Antibacterial activity was determined against gram positive organism, Staphylococcus aureus (UC76). The format is functional. The essentials:
as §2

A further experiment relates to Bacteria. The experiment in a line: Antibacterial activity was determined against gram negative organism, Providencia rettgeri. (M1771). In kind it is functional. The essentials: as §2
Another experiment relates to Klebsiella pneumoniae. Nature of the experiment: Antibacterial activity was determined against gram negative organism, K. pneumoniae (MGH-2). In kind it is functional. The essentials: as §2
Experiment [7] deals with Mus musculus. The experiment in a line: In vivo subcutaneous protective dose was determined in female charles river CD-1 mice infected with Streptococcus pneumoniae. The format is functional. The note with it: sc, read-out: PD50. A digest of the protocol:
as §3

Experiment [8] in a line: MIC ratio measured as the mean MICs of gram-negative bacteria. In kind it is functional. A digest of the protocol:
as §4

A further experiment deals with Escherichia coli. Nature of the experiment: Antibacterial activity was determined against gram negative organism, E. coli(vogel). In kind it is functional. The essentials:
as §2

Experiment [9] has as its target DNA gyrase (Escherichia coli) (UniProt P0AES6+P0AES4).
For a further experiment, the system named is Enterobacter cloacae. The experiment in a line: Antibacterial activity against gram negative organism, […] (MA2646). The format is functional.

Each structure is given as a SMILES string. Values after ≈ are worked out from the molar mass of the structure shown.

Usually MIC stands for the least concentration at which growth counts as inhibited.

As for `CC1CN(c2cc3c(cc2F)c(=O)c(C(=O)O)cn3C2CC2)CCN1` (stereo not drawn), the ED50 in the experiment on Mus musculus [1] amounted to 39 mg/kg; with Mus musculus [2], 0.4 mg/kg; in the experiment on Mus musculus [3], 1 mg/kg; in the experiment with Mus musculus [7], 12 mg/kg. Moreover, the MIC in the experiment on Streptococcus pneumoniae came out at 0.2 µg/mL (≈ 0.579 µM); against Streptococcus pyogenes it was 0.2 µg/mL (≈ 0.579 µM); against Pseudomonas aeruginosa, 0.4 µg/mL (≈ 1.16 µM); against Staphylococcus aureus [4] it was 0.4 µg/mL (≈ 1.16 µM); in the experiment on Enterococcus faecalis, 0.4 µg/mL (≈ 1.16 µM); with Staphylococcus aureus [6], 0.1 µg/mL (≈ 0.29 µM). Also, the MIC against Bacteria was found to be 0.1 µg/mL (≈ 0.29 µM); against Klebsiella pneumoniae it was 0.05 µg/mL (≈ 0.145 µM). For the same compound, the Ratio was 0.23 in experiment [5] and 0.066 in experiment [8].

Consider `NC1CCN(c2cc3c(cc2F)c(=O)c(C(=O)O)cn3C2CC2)C1` (stereo not drawn), for which the MIC was determined as 0.1 µg/mL (≈ 0.302 µM) in the experiment with Streptococcus pneumoniae, 0.2 µg/mL (≈ 0.604 µM) in the experiment on Pseudomonas aeruginosa, 0.025 µg/mL (≈ 0.0754 µM) with Escherichia coli and 0.1 µg/mL (≈ 0.302 µM) in the experiment with Bacteria. Besides, the ED50 with Mus musculus [2] came to 0.5 mg/kg; with Mus musculus [3], 3.4 mg/kg. In the experiment with Mus musculus [3], this compound yielded a PD50 of 3.4 mg/kg. Also, the figures for the Ratio in experiment [5] and in experiment [8] were 0.075 and 0.057, respectively. Besides, the DNA cleavage in experiment [9] was found to be 0.1 µg/mL.

With `O=C(O)c1cn(C2CC2)c2c(F)c(N3CCNCC3)c(F)cc2c1=O`, the MIC in the experiment with Enterobacter cloacae is 0.05 µg/mL (≈ 0.143 µM); in the experiment on Bacteria, 0.1 µg/mL (≈ 0.286 µM). Moreover, the ED50 in the experiment on Mus musculus [1] was 59 mg/kg; in the experiment with Mus musculus [2] it was 0.25 mg/kg; with Mus musculus [3], 0.45 mg/kg; with Mus musculus [7], 29 mg/kg. In addition, the Ratio in experiment [5] was determined as 0.4; in [8] it was 0.076. In addition, the DNA cleavage in experiment [9] worked out at 0.5 µg/mL.

As to `Cc1c(F)c(N2CCC(N)C2)cc2c1c(=O)c(C(=O)O)cn2C1CC1` (stereo not drawn), the MIC in the experiment on Enterobacter cloacae was 0.05 µg/mL (≈ 0.145 µM); with Streptococcus pneumoniae, 0.013 µg/mL (≈ 0.0376 µM); in the experiment with Streptococcus pyogenes, 0.025 µg/mL (≈ 0.0724 µM); with Pseudomonas aeruginosa it was 0.4 µg/mL (≈ 1.16 µM); against Staphylococcus aureus [4], 0.1 µg/mL (≈ 0.29 µM); against Escherichia coli, 0.025 µg/mL (≈ 0.0724 µM). Moreover, the MIC against Enterococcus faecalis was 0.4 µg/mL (≈ 1.16 µM); against Staphylococcus aureus [6], 0.025 µg/mL (≈ 0.0724 µM); against Bacteria, 0.1 µg/mL (≈ 0.29 µM); against Klebsiella pneumoniae it was 0.1 µg/mL (≈ 0.29 µM). Also, the ED50 in the experiment with Mus musculus [2] came to 0.7 mg/kg; in the experiment on Mus musculus [3] it was 9.5 mg/kg. Moreover, the Ratio in [5] was 0.05; in [8], 0.087. Moreover, in experiment [9], the DNA cleavage turned out to be 0.38 µg/mL.

Turning to `O=C(O)c1cn(C2CC2)c2cc(N3CCNCC3)c(F)cc2c1=O` [CIPROFLOXACIN], the ED50 with Mus musculus [1] was 100 mg/kg; in the experiment with Mus musculus [2], 0.25 mg/kg; with Mus musculus [3], 1 mg/kg; in the experiment on Mus musculus [7], 19 mg/kg. Further, the MIC against Streptococcus pyogenes came out at 0.8 µg/mL (≈ 2.41 µM); in the experiment on Pseudomonas aeruginosa, 0.4 µg/mL (≈ 1.21 µM); in the experiment on Enterococcus faecalis, 0.8 µg/mL (≈ 2.41 µM); against Staphylococcus aureus [6], 0.2 µg/mL (≈ 0.604 µM); in the experiment on Bacteria it was 0.05 µg/mL (≈ 0.151 µM).

For `CCNCC1CCN(c2cc3c(cc2F)c(=O)c(C(=O)O)cn3CC)C1` (stereo not drawn), the MIC amounted to 0.4 µg/mL (≈ 1.11 µM) against Enterobacter cloacae; 0.2 µg/mL (≈ 0.553 µM) against Streptococcus pneumoniae; 0.1 µg/mL (≈ 0.277 µM) in the experiment with Streptococcus pyogenes; 3.1 µg/mL (≈ 8.58 µM) with Pseudomonas aeruginosa; 0.2 µg/mL (≈ 0.553 µM) against Staphylococcus aureus [4]; 0.1 µg/mL (≈ 0.277 µM) in the experiment with Escherichia coli. Moreover, the MIC in the experiment on Enterococcus faecalis came to 0.2 µg/mL (≈ 0.553 µM); with Staphylococcus aureus [6], 0.1 µg/mL (≈ 0.277 µM); against Bacteria it was 1.6 µg/mL (≈ 4.43 µM); against Klebsiella pneumoniae, 0.4 µg/mL (≈ 1.11 µM). Further, the Ratio in experiment [5] was found to be 0.15; in experiment [8], 0.6. This compound registered a DNA cleavage in experiment [9] of 2.5 µg/mL.

Regarding `Cc1c(F)c(N2CCC(N)C2)cc2c1c(=O)c(C(=O)O)cn2-c1ccc(F)cc1F` (stereo not drawn), the MIC with Enterobacter cloacae came to 0.05 µg/mL (≈ 0.12 µM); in the experiment on Streptococcus pneumoniae, 0.025 µg/mL (≈ 0.0599 µM); in the experiment with Streptococcus pyogenes, 0.05 µg/mL (≈ 0.12 µM); in the experiment on Pseudomonas aeruginosa, 0.8 µg/mL (≈ 1.92 µM); in the experiment with Staphylococcus aureus [4], 0.05 µg/mL (≈ 0.12 µM); in the experiment on Escherichia coli, 0.05 µg/mL (≈ 0.12 µM). In addition, the minimal inhibitory concentration (MIC) is 0.1 µg/mL (≈ 0.24 µM) with Enterococcus faecalis, 0.013 µg/mL (≈ 0.0311 µM) against Staphylococcus aureus [6], 0.2 µg/mL (≈ 0.479 µM) against Bacteria and 0.1 µg/mL (≈ 0.24 µM) against Klebsiella pneumoniae. Also, the Ratio in [5] was 0.038; in experiment [8], 0.13. This compound had a DNA cleavage in [9] of 0.37 µg/mL.
